Assay outcomes deposited in PubChem by several laboratories.
HNF4A DNA FP: change in binding of human HNF4 alpha to DNA; P41235; HNF4a-FITC DNA binding, fluorescence polarization, 1 h; activity change, % at 10 µM; actives 0.3% (n = 360,000); AID 1224865; in the data active = activity change above about 30%, passing the limit was not always enough
CSN inh: CSN deneddylation inhibition; AID 651999; Q92905; inhibition, % at 12.5 µM; actives 0.38% (n = 360,000); Purified CSN, SCF-Nedd8-OG deneddylation, fluorescence polarization;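 active = pattern-corrected inhibition above about 35%, with an unprinted fluorescence ratio check between 0.5 and 1.5, limit read from the data, passing the limit was not always enough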;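 note: 0% = enzyme with substrate and 100% = substrate without enzyme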
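Assay system: Purified human Csn5 enzyme expressed in HEK293T cells | Amount: Enzyme 0.24 nM | Measured by: Fluorescence polarization readout | Medium: Tris/NaCl/DTT buffer, pH 7.5 | Compound dosing: One concentration, 12.5 µM, 0.25% DMSO | Times: 90 min incubation of compound, enzyme and substrate at room temperature | Control set: no-enzyme wells high, enzyme-with-substrate wells low | Read-out: % inhibition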
CRFBP-R2 block: blocks CRF-induced signaling of the CRF-BP/CRF-R2 complex | HEK293 CRF-R2/CRF-BP, CRF-induced calcium fluorescence | inhibition, % at 11.8 µM | actives 0.59% (n = 350,000);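 active = inhibition of the ligand-induced calcium signal above about 50% at the single tested concentration, limit read from the data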
Rpn11 inh: inhibitors of human proteasome Rpn11; O00487; human 26S proteasome, Ub4-pepOG fluorescence polarization; 20S core pre-blocked with epoxomicin; calls only at 20 µM; actives 0.59% (n = 360,000);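 active = inhibition at 20 µM, scaled to each plate's controls, above about 33%, limit read from the data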
Target sequence (O00487 whole entry, looked up): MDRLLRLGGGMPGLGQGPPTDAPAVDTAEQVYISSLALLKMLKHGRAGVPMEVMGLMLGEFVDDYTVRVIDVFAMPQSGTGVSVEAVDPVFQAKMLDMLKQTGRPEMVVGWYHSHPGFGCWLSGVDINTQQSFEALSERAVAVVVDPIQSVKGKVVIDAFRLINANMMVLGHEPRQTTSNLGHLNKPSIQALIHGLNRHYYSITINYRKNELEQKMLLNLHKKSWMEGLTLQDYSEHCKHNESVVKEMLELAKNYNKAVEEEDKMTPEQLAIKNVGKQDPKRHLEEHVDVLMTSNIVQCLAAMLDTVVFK
CRFR2-BP ag: agonists of human CRF-binding protein/CRF-R2 receptor complex. actives 0.46% (n = 350,000). activation, % at 13.2 µM. AID 588473. HEK293 CRF-R2/CRF-BP, calcium dye fluorescence (FLIPR); percent of saturating CRF peptide response;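 active = activation of at least 50%, plus an integration ratio under a set limit after plate pattern correction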;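 note: plate controls were neutral control wells without compound for no effect and CRF at EC100 for full effect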
TPT1 inh: blocks Candida albicans tRNA 2'-phosphotransferase | inhibition, % at 5 µM | recombinant caTPT1, FP RNA substrate dephosphorylation | AID 1962 | actives 0.81% (n = 300,000);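 active = inhibition above the mean of all tested compounds plus 3 SD, set per screening campaign, cut at about 24% in these data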;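 note: plate controls were DMSO alone for no effect and ferristatin control at 100 nM for full effect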
* hit, by the source's call; i = inactive; nt = no result shown; + = active, no number. This is a sample that favours compounds with a hit; in the whole collection about 2.3% have one here.

SMILES	HNF4A DNA FP	CSN inh	CRFBP-R2 block	Rpn11 inh	CRFR2-BP ag	TPT1 inh
N#Cc1c(N)n(CCc2ccc(F)cc2)c2nc3ccccc3nc12	5	25	5	i	0	7
COc1ccc(C(c2c(O)cc(C)oc2=O)c2c(O)cc(C)oc2=O)cc1	1	3	4	i	0	1
Nc1nc(-c2ccc3c(c2)OCCO3)cs1	2	3	76*	i	6	-2
Cc1ccc2nc(-c3ccccn3)c(Nc3ccccc3C)n2c1	39*	-2	-6	i	0	-3
Cc1cc(NC(=O)CN2CCN(S(=O)(=O)c3ccc4ccccc4c3)CC2)no1	-2	-1	50*	i	3	-2
Cc1ccc(C(=O)NC2CC3CCC(C2)N3Cc2ccco2)cc1 (stereo not given)	-7	-4	17	i	0	-6
O=C1NC(=S)SC1=Cc1ccccc1C(=O)O	6	3	nt	i	nt	nt
N#Cc1c(-c2ccc3c(c2)OCO3)csc1N	6	0	0	i	-4	3
Cc1nc(NC(=O)c2ccccc2)sc1-c1csc(NCc2ccco2)n1	10	19	-8	+	-2	9
CC1OC(Nc2ccc(N=Nc3ccccc3)cc2)C(O)C(O)C1O (stereo not given)	3	-2	39	i	1	0
CCCOC(=O)c1cc(-c2ccc(C=O)o2)ccc1Cl	1	-12	-60	i	-2	1
Cc1cc(C)n(CCC(=O)N=Nc2c(O)[nH]c3ccc(Br)cc23)n1	2	-2	93*	i	1	-2
O=C(Nc1nnc(COc2ccc(Cl)cc2)s1)c1ccc([N+](=O)[O-])cc1	-1	-10	-14	i	4	-3
O=S1(=O)N=C2CCCCCN2C(c2ccc(F)cc2)N1 (stereo not given)	-1	-6	-12	i	1	0
Cc1cccc2cc(/C=C3\N=C(c4ccccc4)OC3=O)c(N3CCOCC3)nc12	6	11	-8	+	0	5
Cc1cc(=O)[nH]c(SCC(=O)Nc2ccc(C(=O)O)cc2)n1	-6	-2	-7	i	4	0
CCC(c1nnnn1C1CCCC1)N1CCN(Cc2ccccc2)CC1 (stereo not given)	-1	2	103*	i	-1	-1
CCCCC(CC)CN=C(N)NC(N)=NCCCCCCN=C(N)NC(N)=NCC(CC)CCCC (stereo not given)	98*	127*	-71	+	112*	-1
COc1cc(C=C2C(=O)c3ccccc3C2=O)cc(OC)c1OC	3	-1	88*	i	1	-1
CC(/C=C/c1ccc(N(C)C)cc1)=N\N=C1\NC(=O)CC(C(=O)Nc2ccccc2)S1 (stereo not given)	34*	6	-1	nt	3	19
COc1ccc(NC(=O)CN(C)C(=O)C2=COCCO2)cc1	2	-4	107*	i	2	2
NS(=O)(=O)c1ccc(NC(=O)CSc2nnc(COc3ccccc3Cl)n2C2CC2)cc1	-3	6	63*	i	-2	-5
O=C(Nc1nc2ccc(S(=O)(=O)N3CCCCC3)cc2s1)c1ccncc1	26	1	-9	i	-1	0
c1ccc(-c2nc3nonc3nc2-c2ccccc2)cc1	4	9	54*	i	-1	0
CCOc1cc2[nH]c(=O)n(Cc3ccccc3)c(=O)c2cc1OCC	2	3	71*	i	-1	-2
SMILES	HNF4A DNA FP	CSN inh	CRFBP-R2 block	Rpn11 inh	CRFR2-BP ag	TPT1 inh
C[C@@H]1NC(=O)/C(=C\c2ccccc2Br)NC1=O	3	7	8	i	0	0
Cc1ccc(O)c(C(=O)c2cc(C#N)c(=O)n(-c3c(C)n(C)n(-c4ccccc4)c3=O)c2)c1	6	4	-17	i	48	12
O=C(NCc1cccc(F)c1)c1cccc2c1C(=O)c1ccc(Cl)cc1S2(=O)=O	3	-7	12	i	-1	nt
O=C(O)CN1C(c2ccccc2O)Nc2ccc(Br)cc2C1c1ccccc1 (stereo not given)	2	-15	63*	i	-2	nt
COc1ccccc1C(=O)COC(=O)c1cc(=O)[nH]c2ccccc12	-4	3	-18	i	-3	0
CC(/C=N/NC(=O)c1ccncc1)=C\c1ccc(C(C)C)cc1	2	0	-35	i	1	-1
C[C@H](NC(=O)Nc1ccc2c(c1)OCCO2)C(=O)O	-1	0	96*	i	-1	1
O=C(/C=C/c1ccc2ccccc2n1)N1CCN(S(=O)(=O)c2ccc(F)cc2)CC1	7	9	3	i	2	10
O=S(=O)(NCCc1ccccc1)c1cccs1	1	-1	6	i	-1	0
O=C(/C(=C(\[O-])c1ccccc1)[n+]1ccc2ccccc2c1)c1ccc(Cl)cc1	5	7	4	i	-1	0
CCOC(=O)C1=C(c2ccccc2)NC(=O)NC1c1ccc(OC)cc1 (stereo not given)	-4	107*	2	i	0	-2
COC(=O)c1ccc(C2C(C(=O)c3cc4ccccc4o3)=C(O)C(=O)N2CCCN(C)C)cc1 (stereo not given)	0	-4	114*	i	0	-2
CCc1nnc(NS(=O)(=O)c2ccc(N=Cc3c(C)[nH]n(-c4cccc(Cl)c4)c3=O)cc2)s1	3	1	51*	i	-1	-1
Cc1nn(-c2ccccc2)c(C)c1NC(=O)COC(=O)CCCOc1ccccc1	0	0	8	i	1	-3
COc1ccc(C(=O)/C=C/Nc2ccc([N+](=O)[O-])cc2C)cc1OC	37*	46*	12	i	9	12
COc1ccc(NC2CCCN(C(=O)c3cccc(C)n3)C2)cc1OC (stereo not given)	1	5	103*	i	1	0
CC(=O)c1ccc(NC(=O)C2C3CCC(C3)C2C(=O)O)cc1 (stereo not given)	0	-3	13	i	0	-4
Cc1cccc2cc(/C=N/NC(=O)c3ccncc3)c(Cl)nc12	-2	0	-8	i	-3	-1
CC(C)(C)c1ccc(-n2nc(C(N)=O)c(O)cc2=O)cc1	6	-6	8	i	-1	2
COc1ccc(Cc2nc(-c3ccc(Cl)cc3)no2)cc1	2	2	50*	i	-1	-5
O=C(C1=C[C@H](c2coc3ccccc3c2=O)C[C@H](OCc2ccc(CO)cc2)O1)N1CCN(Cc2ccc3c(c2)OCO3)CC1	0	-2	-7	i	-2	-1
O=C(O)c1ccccc1C(=O)Nc1ccc(Br)c(C(F)(F)F)c1	-3	-2	-2	i	0	1
